Laboratory results published in ChEMBL document CHEMBL2406985, “Evaluation of (4-aminobutyloxy)quinolines as a novel class of antifungal agents” (2013).
In brackets after ≈: the same amount, converted by molar mass.

What was measured:
Format in all cases: functional
[1] = Antifungal activity against Rhodotorula bogoriensis MUCL 11796 at 0.1 mg/uL per disc after 24 hrs by disc diffusion test
Aspergillus flavus [2] = assay: Antifungal activity against Aspergillus flavus ATCC 44310 at 0.1 mg/uL per disc after 48 hrs by disc diffusion test
Fusarium solani [3] = assay: Antifungal activity against Fusarium solani CBS 230.34 at 0.1 mg/uL per disc after 48 hrs by disc diffusion test
Candida albicans [4] = assay: Antifungal activity against Candida albicans IHEM 374 at 0.1 mg/uL per disc after 24 hrs by disc diffusion test
Fusarium solani [5] = assay: Antifungal activity against Fusarium solani CBS 230.34 after 48 to 72 hrs by microdilution method
In short: (§1)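 Broth microdilution used stock inocula in saline at 0.5 McFarland. A log2 dilution series (0–500 mg/L) was made in double-concentration RPMI-1640 with glutamine and a pH indicator, without bicarbonate. Plates were incubated at 37 °C without agitation: C. albicans and R. bogoriensis 24 h, A. flavus 48 h, F. solani 72 h. Absorbance was read at 530 nm to give the MIC.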

Candida albicans [6] = assay: Antifungal activity against Candida albicans IHEM 374 after 24 hrs by microdilution method; details: IHEM 374, 24 h; in short: as §1
[7] = Antifungal activity against Rhodotorula bogoriensis MUCL 11796 after 24 hrs by microdilution method; in short: as §1
Aspergillus flavus [8] = assay: Antifungal activity against Aspergillus flavus ATCC 44310 after 48 to 72 hrs by microdilution method; in short: as §1

MIC (Fusarium solani [5]) [µg/mL] | MIC (Candida albicans [6]) [µg/mL] | MIC [7] [µg/mL] | MIC (Aspergillus flavus [8]) [µg/mL] | SMILES | inhibition zone (IZ) [1] [mm] | diameter of the inhibition zone (DIZ) (Aspergillus flavus [2]) [mm] | diameter of the inhibition zone (DIZ) (Fusarium solani [3]) [mm] | diameter of the inhibition zone (DIZ) (Candida albicans [4]) [mm]
– | – | – | – | CCN(CC)CCCCOc1ccc2ncccc2c1 | 0 | 0 | 0 | 0
– | – | – | – | CC(CCNCc1ccc(Cl)cc1)COc1cccc2ncccc12 (centres undefined) | 7 | 0 | 0 | 0
– | – | – | – | CC(CCNCc1ccc(Cl)cc1)COc1c(I)cc(I)c2cccnc12 (centres undefined) | 10 | 0 | 0 | 7
– | – | – | – | Clc1ccc(CNCCCCOc2cccc3ncccc23)cc1 | 0 | 0 | 0 | 0
– | – | – | – | Clc1ccc(CNCCCCOc2ccc(Cl)c3cccnc23)cc1 | 30 | 0 | 0 | 8
– | – | – | – | Clc1ccc(CNCCCCOc2ccc3ncccc3c2)cc1 | 0 | 0 | 0 | 0
0.5 (≈ 1.35 µM) | 0.25 (≈ 0.677 µM) | 0.12 (≈ 0.325 µM) | 0.5 (≈ 1.35 µM) | CCN(CC)CCC(C)COc1c(Cl)cc(Cl)c2ccc(C)nc12 (centres undefined) | 30 | 10 | 20 | 20
– | – | – | – | CCN(CC)CCC(C)COc1cccc2cccnc12 (centres undefined) | 0 | 0 | 0 | 0
– | 0.25 (≈ 0.563 µM) | 0.5 (≈ 1.13 µM) | 2 (≈ 4.5 µM) | CCN(CC)CCC(C)COc1c(Br)cc(Br)c2cccnc12 (centres undefined) | 28 | 7 | 0 | 20
– | – | – | – | CCN(CC)CCCCOc1cccc2ncccc12 | 0 | 0 | 0 | 0
– | – | – | – | CCN(CC)CCCCOc1c(I)cc(Cl)c2cccnc12 | 14 | 7 | 0 | 0
– | 4 (≈ 8.95 µM) | 0.25 (≈ 0.56 µM) | 4 (≈ 8.95 µM) | CCN(CC)CCC(C)COc1c(I)cc(Cl)c2cccnc12 (centres undefined) | 30 | 10 | 0 | 7
– | – | – | – | CC(CCNCc1ccc(Cl)cc1)COc1cccc2cccnc12 (centres undefined) | 15 | 0 | 0 | 0
– | – | – | – | CCN(CC)CCCCOc1cccc2cccnc12 | 0 | 0 | 0 | 0
– | 0.5 (≈ 0.929 µM) | 0.5 (≈ 0.929 µM) | 4 (≈ 7.43 µM) | CCN(CC)CCC(C)COc1c(I)cc(I)c2cccnc12 (centres undefined) | 26 | 7 | 0 | 12
– | – | – | – | CCN(CC)CCCCOc1ccc(Cl)c2cccnc12 | 0 | 0 | 0 | 12
– | 0.5 (≈ 1.41 µM) | 0.25 (≈ 0.704 µM) | 0.5 (≈ 1.41 µM) | CCN(CC)CCC(C)COc1c(Cl)cc(Cl)c2cccnc12 (centres undefined) | 32 | 12 | 0 | 10
